pIC50: −log10 of the molar value. Activity calls are given as the source filed them. No cut-off for these calls is given here.
Key:
[1] = molecular target: T1, Rho-associated protein kinase 2 (Homo sapiens, UniProt O75116); experiment: Inhibition of wild type partial length human ROCK1 (M1 to T431 residues) expressed in Mammalian expression system by Euro-fins kinase profiler assay
Summary of the method: (§1)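 IC50 values from the Eurofins Kinase Profiler service; averages of two independent experiments, mean ± SD.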
Target sequence in this assay (O75116 whole entry, the tested form may be a part): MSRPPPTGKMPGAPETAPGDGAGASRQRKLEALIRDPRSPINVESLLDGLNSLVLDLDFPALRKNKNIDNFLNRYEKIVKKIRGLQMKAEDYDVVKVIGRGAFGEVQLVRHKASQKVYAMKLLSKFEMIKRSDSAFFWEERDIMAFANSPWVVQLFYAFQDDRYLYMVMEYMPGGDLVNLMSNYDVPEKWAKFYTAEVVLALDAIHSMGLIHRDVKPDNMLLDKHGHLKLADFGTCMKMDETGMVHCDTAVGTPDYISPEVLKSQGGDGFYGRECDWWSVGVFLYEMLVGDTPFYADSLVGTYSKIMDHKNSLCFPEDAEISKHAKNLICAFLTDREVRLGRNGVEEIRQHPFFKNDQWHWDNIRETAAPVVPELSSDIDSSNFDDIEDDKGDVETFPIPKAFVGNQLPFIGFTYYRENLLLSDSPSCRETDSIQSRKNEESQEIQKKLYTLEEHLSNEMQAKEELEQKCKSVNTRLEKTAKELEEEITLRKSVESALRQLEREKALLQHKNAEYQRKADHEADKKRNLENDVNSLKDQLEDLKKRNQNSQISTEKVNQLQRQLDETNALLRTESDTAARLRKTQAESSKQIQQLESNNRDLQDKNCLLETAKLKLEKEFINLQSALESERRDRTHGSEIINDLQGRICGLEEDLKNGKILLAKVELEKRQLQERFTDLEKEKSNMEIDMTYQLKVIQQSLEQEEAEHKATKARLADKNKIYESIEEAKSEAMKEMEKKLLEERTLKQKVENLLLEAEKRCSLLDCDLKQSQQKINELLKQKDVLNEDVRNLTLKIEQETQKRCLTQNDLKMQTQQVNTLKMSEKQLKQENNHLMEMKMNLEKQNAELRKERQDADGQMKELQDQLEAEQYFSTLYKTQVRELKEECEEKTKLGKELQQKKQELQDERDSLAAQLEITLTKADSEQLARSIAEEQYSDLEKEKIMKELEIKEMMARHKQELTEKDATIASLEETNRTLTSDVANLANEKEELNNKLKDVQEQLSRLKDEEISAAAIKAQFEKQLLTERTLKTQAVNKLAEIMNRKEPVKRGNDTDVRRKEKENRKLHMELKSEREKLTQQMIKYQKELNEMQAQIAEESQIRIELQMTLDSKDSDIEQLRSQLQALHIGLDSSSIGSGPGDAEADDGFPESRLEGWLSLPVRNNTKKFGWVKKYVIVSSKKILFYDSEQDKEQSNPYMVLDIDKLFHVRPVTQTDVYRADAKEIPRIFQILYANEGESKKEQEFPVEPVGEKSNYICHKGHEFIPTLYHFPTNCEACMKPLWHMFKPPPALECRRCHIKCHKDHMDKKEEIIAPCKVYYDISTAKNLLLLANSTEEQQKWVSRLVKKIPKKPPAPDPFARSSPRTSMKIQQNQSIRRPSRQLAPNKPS

[2] = molecular target: T2, Rho-associated protein kinase 1 (Homo sapiens, UniProt Q13464); experiment: Inhibition of wild type partial length human ROCK1 (M1 to R415 residues) expressed in mammalian expression system by Euro-fins kinase profiler assay; summary of the method: as §1
Target sequence in this assay (Q13464 whole entry, the tested form may be a part): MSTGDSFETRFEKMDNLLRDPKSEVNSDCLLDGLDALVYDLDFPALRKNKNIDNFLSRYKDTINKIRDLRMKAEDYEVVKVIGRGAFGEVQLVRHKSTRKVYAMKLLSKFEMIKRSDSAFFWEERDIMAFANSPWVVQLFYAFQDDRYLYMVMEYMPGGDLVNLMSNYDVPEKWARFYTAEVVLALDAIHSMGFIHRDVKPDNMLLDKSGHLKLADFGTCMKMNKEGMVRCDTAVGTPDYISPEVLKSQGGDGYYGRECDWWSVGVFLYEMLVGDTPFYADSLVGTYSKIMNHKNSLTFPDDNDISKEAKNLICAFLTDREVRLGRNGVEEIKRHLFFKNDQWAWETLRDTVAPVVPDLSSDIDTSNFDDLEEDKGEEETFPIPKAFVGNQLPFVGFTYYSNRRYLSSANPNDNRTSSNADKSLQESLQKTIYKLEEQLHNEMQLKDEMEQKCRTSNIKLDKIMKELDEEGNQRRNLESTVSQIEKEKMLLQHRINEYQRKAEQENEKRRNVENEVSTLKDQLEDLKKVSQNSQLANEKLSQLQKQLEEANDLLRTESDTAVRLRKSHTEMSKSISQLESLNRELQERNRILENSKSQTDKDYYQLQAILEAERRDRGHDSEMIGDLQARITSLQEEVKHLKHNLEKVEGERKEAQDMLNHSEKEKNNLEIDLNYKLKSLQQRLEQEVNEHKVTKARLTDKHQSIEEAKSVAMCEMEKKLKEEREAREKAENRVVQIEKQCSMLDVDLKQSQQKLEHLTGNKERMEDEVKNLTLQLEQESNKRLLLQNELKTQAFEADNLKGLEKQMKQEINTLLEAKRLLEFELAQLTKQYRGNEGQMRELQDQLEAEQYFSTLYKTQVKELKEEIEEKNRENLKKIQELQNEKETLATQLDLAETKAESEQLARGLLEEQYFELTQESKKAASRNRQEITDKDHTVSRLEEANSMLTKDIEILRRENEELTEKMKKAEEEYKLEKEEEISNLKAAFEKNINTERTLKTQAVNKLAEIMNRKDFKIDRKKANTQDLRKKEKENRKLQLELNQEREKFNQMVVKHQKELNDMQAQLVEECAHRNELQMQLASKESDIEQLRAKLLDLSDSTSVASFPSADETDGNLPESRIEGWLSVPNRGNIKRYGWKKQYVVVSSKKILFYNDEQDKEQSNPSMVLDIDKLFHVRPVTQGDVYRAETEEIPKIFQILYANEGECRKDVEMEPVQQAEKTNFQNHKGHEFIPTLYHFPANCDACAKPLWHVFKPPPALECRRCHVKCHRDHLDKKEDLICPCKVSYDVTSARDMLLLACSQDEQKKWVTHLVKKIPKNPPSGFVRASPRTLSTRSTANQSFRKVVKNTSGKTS

[3] = system: SH-SY5Y; experiment: Inhibition of human ROCK in human SH-SY5Y cells assessed as inhibition of phosphorylation of MYPT1 at 0.1 to 1 uM measured after 12 hrs by western blot assay; assay type: cell-based; conditions: dose 0.1-1 µM
Summary of the method: (§2)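 SH-SY5Y cells exposed to compound at 0.1, 0.3 and 1 µM for 12 h. Phospho-MYPT1 assessed by western blot, with immunoblots quantified. Significance versus untreated control by t test.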

[4] = molecular target: LIM domain kinase 2 (Homo sapiens) (UniProt P53671); experiment: Inhibition of LIMK2 (unknown origin) at 10 uM
Summary of the method: (§3)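 Kinase selectivity panel of 100 representative kinases, each tested at a fixed 10 µM; inhibition rate recorded per kinase. Values are averages of two independent experiments, mean ± SD.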

[5] = molecular target: T2, Rho-associated protein kinase 1; experiment: Inhibition of ROCK1 (unknown origin) at 10 uM; summary of the method: as §3
Target sequence in this assay (Q13464 2-1354 limits assumed): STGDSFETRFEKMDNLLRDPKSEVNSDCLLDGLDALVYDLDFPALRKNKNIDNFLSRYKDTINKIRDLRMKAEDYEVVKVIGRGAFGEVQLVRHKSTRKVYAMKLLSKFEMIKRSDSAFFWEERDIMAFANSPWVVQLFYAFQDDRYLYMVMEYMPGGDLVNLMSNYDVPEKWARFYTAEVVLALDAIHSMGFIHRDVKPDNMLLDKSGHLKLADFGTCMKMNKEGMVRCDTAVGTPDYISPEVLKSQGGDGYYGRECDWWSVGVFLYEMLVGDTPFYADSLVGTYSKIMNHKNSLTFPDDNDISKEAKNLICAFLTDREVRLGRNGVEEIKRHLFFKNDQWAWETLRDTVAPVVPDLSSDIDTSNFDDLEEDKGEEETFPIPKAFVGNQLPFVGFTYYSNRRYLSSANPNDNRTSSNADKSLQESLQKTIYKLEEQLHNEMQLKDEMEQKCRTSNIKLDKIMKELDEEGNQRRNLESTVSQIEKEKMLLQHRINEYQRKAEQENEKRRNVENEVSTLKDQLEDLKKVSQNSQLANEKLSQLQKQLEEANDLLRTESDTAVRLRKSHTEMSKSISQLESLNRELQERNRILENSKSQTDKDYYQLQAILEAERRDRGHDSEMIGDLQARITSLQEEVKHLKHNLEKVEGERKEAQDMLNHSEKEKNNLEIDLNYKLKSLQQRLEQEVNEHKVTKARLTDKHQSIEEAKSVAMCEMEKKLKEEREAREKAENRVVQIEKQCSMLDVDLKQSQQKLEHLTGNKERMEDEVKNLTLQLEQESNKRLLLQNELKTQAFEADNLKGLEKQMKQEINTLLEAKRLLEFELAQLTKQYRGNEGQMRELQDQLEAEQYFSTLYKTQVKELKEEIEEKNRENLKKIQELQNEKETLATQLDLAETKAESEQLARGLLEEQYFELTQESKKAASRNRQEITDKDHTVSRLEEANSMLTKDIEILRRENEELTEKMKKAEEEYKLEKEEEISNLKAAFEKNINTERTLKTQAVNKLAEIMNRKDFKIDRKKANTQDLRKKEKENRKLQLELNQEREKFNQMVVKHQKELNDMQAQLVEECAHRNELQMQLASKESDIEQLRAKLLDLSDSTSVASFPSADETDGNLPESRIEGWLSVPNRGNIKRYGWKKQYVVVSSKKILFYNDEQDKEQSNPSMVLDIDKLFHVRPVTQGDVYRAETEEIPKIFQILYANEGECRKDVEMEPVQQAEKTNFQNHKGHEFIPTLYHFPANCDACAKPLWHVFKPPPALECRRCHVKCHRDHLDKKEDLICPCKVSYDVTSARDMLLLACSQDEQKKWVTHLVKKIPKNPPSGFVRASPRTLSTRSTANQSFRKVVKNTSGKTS

[6] = molecular target: T1, Rho-associated protein kinase 2; experiment: Inhibition of ROCK2 (unknown origin) at 10 uM; summary of the method: as §3
Target sequence in this assay (O75116 whole entry, looked up, the tested form may be a part): as the sequence (O75116 whole entry, the tested form may be a part) above

[7] = system: SH-SY5Y; experiment: Effect on MYPT1 expression in human SH-SY5Y cells at 0.1 to 1 uM measured after 12 hrs by western blot assay; assay type: functional, cell-based; conditions: dose 0.1-1 µM; summary of the method: as §2
[8] = system: Oryctolagus cuniculus; experiment: Antiglaucoma activity in topically treated NZW rabbits assessed as reduction of intra ocular pressure measured after 1 hr relative to control; assay type: functional; parameters: scale not given: the % may be the effect or the level left
Summary of the method: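 Ocular normotensive NZW rabbits received 0.3% eye drops topically in one eye and vehicle in the contralateral eye. IOP was followed over several hours after instillation and expressed as reduction from baseline, with the 1 h reading compared against vehicle.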

[9] = Toxicity in topically treated NZW rabbit assessed as hyperaemia measured after 3 hrs; parameters: species or system Oryctolagus cuniculus; conditions: in vivo, topical_or_ocular

LIM domain kinase 2 (Homo sapiens), sequence (P53671 whole entry, looked up, the tested form may be a part): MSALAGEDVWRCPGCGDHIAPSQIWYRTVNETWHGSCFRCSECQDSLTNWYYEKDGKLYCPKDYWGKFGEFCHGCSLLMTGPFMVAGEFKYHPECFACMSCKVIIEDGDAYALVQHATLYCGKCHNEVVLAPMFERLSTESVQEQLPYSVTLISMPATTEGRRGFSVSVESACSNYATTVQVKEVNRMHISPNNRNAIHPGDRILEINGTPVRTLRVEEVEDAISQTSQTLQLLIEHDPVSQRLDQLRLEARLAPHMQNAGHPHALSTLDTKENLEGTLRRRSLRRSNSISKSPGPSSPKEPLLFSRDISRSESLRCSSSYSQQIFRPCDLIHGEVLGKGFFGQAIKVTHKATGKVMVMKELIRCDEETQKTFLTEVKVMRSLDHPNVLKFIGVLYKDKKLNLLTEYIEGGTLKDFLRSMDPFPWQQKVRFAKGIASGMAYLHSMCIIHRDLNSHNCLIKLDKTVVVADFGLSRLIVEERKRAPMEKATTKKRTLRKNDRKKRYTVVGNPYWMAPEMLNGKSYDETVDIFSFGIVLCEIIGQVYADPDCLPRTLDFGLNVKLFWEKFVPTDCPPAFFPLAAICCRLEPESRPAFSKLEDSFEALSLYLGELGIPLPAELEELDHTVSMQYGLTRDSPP

SMILES | pIC50 [1] | pIC50 [2] | further results
COc1cccc(CN2CCOc3cc(-c4ccnc(N)c4)ccc3C2=O)c1 | 7.82 | 5.94 | –
N#Cc1cccc(CN2CCOc3cc(-c4ccncc4)ccc3C2=O)c1 | 7.30 | 5.51 | –
O=C1c2ccc(-c3ccncc3)cc2OCCN1Cc1cccc(C(F)(F)F)c1 | 6.88 | 5.71 | –
COc1cccc(CN2CCOc3cc(-c4ccncc4)ccc3C2=O)c1 | 8.52 | 7.03 | inhibition [3]: Active; inhibition [4]: Active; inhibition [5]: Active; inhibition [6]: Active; Activity [7]: inactive; Activity [8]: 34.3%; Activity [9]: Non-Toxic
COc1cccc(CN2CCOc3cc(-c4cncnc4)ccc3C2=O)c1 | < 5.00 | < 5.00 | –
COc1cccc(CN2CCOc3cc(-c4ccc5c(c4)OCO5)ccc3C2=O)c1 | < 5.00 | < 5.00 | –
COc1cccc(CN2CCOc3cc(-c4ccc(N)nc4)ccc3C2=O)c1 | < 5.00 | < 5.00 | –
COc1cccc(CN2CCOc3ccc(-c4ccncc4)cc3C2=O)c1 | 6.12 | < 5.00 | –
O=Cc1cccc(CN2CCOc3cc(-c4ccncc4)ccc3C2=O)c1 | 7.54 | 6.18 | –
COc1cccc(CN2CCOc3cc(-c4cnc5[nH]ccc5c4)ccc3C2=O)c1 | 5.26 | < 5.00 | –
COc1cccc(CN2CCOc3cc(-c4ccc5[nH]ncc5c4)ccc3C2=O)c1 | 6.74 | 5.97 | –
COc1cccc(CN2CCOc3cc(-c4ccnc5[nH]ccc45)ccc3C2=O)c1 | 7.82 | 6.99 | –
COC(=O)c1cccc(CN2CCOc3cc(-c4ccncc4)ccc3C2=O)c1 | 8.05 | 6.68 | –
O=C1c2ccc(-c3ccncc3)cc2OCCN1Cc1cccc(OC(F)(F)F)c1 | 6.31 | 5.03 | –
COc1cc(CN2CCOc3cc(-c4ccncc4)ccc3C2=O)cc(OC)c1 | 6.66 | 5.35 | –
COc1cccc(CN2COc3cc(-c4ccc5[nH]ncc5c4)ccc3C2=O)c1 | 6.36 | 5.84 | –
COc1cccc(CN2CCCc3cc(-c4ccc5[nH]ncc5c4)ccc3C2=O)c1 | 5.67 | < 5.00 | –
COc1cccc(CN2CC(C)(C)Oc3cc(-c4ccc5[nH]ncc5c4)ccc3C2=O)c1 | 6.13 | 5.22 | –

Reference: ChEMBL document CHEMBL4834456, “Discovery of 3,4-dihydrobenzo[f][1,4]oxazepin-5(2H)-one derivatives as a new class of ROCK inhibitors for the treatment of glaucoma” (Bioorg Med Chem Lett, 2021)
